A selection: hits, their analogues and other compounds. The true share with any hit is near 2.3%.
TRPC6 inh: mouse TRPC6 channel inhibitors, primary screen, cell-based, HEK293, membrane potential dye | Short transient receptor potential channel 6 (Mus musculus), Q61143 | 1.1% of 310,000 active | B-score at 10 µM | ACh-evoked depolarization; active compounds read low;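 active means B-score under library mean minus 3 SD, initial fluorescence not abnormally high, positive integrated signal ratio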;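 further: B-score derived from integrated fluorescence ratio over the kinetic read; more negative B-score means stronger inhibition of depolarization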
Target sequence (Q61143 whole entry, looked up): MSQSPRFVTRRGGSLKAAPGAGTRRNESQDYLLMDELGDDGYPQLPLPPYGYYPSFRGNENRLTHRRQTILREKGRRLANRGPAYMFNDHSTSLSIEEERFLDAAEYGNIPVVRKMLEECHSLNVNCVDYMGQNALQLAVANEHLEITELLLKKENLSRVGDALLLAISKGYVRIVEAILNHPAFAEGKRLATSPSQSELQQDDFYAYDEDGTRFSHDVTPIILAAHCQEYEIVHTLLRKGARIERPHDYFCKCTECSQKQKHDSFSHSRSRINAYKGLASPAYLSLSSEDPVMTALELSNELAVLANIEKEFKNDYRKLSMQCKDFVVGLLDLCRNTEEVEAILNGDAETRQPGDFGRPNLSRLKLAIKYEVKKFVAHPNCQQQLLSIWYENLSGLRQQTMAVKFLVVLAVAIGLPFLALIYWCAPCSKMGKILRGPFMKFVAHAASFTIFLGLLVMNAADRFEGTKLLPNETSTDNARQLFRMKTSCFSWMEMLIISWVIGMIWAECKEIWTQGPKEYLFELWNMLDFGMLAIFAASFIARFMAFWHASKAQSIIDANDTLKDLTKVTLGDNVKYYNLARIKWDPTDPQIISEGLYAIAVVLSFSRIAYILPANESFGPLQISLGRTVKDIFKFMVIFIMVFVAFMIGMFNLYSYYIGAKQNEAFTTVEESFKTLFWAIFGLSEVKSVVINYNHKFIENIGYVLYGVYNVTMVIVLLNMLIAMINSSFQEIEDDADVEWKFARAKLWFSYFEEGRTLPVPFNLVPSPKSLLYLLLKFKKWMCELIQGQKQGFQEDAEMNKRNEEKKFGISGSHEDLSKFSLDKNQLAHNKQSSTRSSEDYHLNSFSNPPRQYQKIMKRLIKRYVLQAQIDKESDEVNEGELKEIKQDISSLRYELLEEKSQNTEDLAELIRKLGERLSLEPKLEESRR
TRPC4 act: activators of mouse TRPC4 channel, primary screen, Fluo4 calcium, HEK293 TRPC4beta/mu-opioid cells; Fluo4 calcium fluorescence; active compounds read high; 0.49% of 310,000 active; B-score at 10 µM; Short transient receptor potential channel 4 (Mus musculus), Q9QUQ5;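 active means B-score above 5 SD of library B-scores, and initial fluorescence ratio not above library mean plus 5 SD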;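 further: positive B-score marks a calcium rise read as TRPC4 activation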
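Assay system: HEK293 cells stably co-expressing mouse TRPC4beta and mu-opioid receptor / Timing: Fluo4 dye loading 45 min at room temperature, 110 s recording / Signal: Fluo4 calcium-sensitive dye fluorescence, kinetic, 1 Hz baseline / Read-out: integrated baseline-normalised fluorescence ratio, converted to per-well B score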
TRPC4 inh: inhibitors of mouse TRPC4 channel, primary screen, Fluo4 calcium, HEK293 TRPC4beta/mu-opioid cells; B-score at 10 µM; 0.39% of 300,000 active; DAMGO-evoked Fluo4 calcium flux; active compounds read low;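 active means B-score over 3 SD under the library average, no early fluorescence shift, positive overall ratio signal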
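Assay system – HEK293 line stably carrying TRPC4beta and mu-opioid receptor · Doses – single dose · Detection – Fluo4 calcium-dye fluorescence, kinetic read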
TRPC6 act: mouse TRPC6 channel activators, primary screen, cell-based, HEK293, membrane potential dye; HEK293-TRPC6 membrane potential dye fluorescence; active compounds read high; B-score at 10 µM; 0.13% of 310,000 active;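 active means B-score of the integrated fluorescence ratio above library mean plus 3 SD, and starting fluorescence ratio within library mean plus 5 SD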;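 further: higher score means more depolarization so channel activation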
TRPC4 potent: positive allosteric modulators of TRPC4, primary screen, cell-based, mouse TRPC4beta, HEK293 mu-opioid, Fluo-4 calcium; 0.42% of 310,000 active; B-score at 10 µM; DAMGO EC20, Fluo-4 Ca2+ flux; active compounds read high; AID 2227, 2009; Short transient receptor potential channel 4 (Mus musculus), Q9QUQ5;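 active means B-score of calcium response area above 5 SD of library B-scores, with initial fluorescence ratio within 5 SD of library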;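 further: B-score of integrated fluorescence ratio over time as area under calcium response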
TRPC4 sel inh 2: mouse TRPC4 off-target activity of TRPC6 inhibitors, second screen; inhibition, % at 10 µM; shares compounds with TRPC6 inh; 42% of 920 active; HEK293 TRPC4/MOR, membrane potential dye fluorescence; channel activated by saturating DAMGO dose;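 active means compounds whose fluorescence signal differed from control wells by over 3 SD, either direction, in both duplicate plates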
TRPC4 spec: mouse TRPC4 modulation by TRPC6 hits, confirmation, selectivity assay for TRPC6 inhibitor project, cell-based, HEK293 TRPC4/mu-opioid, membrane potential dye; 61% of 920 active; shares compounds with TRPC6 inh; membrane potential fluorescence; activity change, negative = inhibition, % at 10 µM;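 active means rise or fall in signal beyond 3 SD of buffer-only wells in both replicate plates, either sign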;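 further: integrated kinetic ratio of fluorescence range over baseline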
HEK293 MPD ctr 2-1: nonspecific membrane potential effects, parental HEK293, confirmation, counter-screen for TRPC6 inhibitor project, cell-based, second counter screen; signal change vs control, % at 10 µM; parental HEK293 membrane potential dye fluorescence; maximal acetylcholine challenge after compound addition; shares compounds with TRPC6 inh; 31% of 920 active;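 active means membrane potential signal moving either way by over 3 SD of the maximum-effect control, in both duplicate plates, meaning non-specific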
HEK293 MPD ctr-1: membrane potential modulation in parental HEK293, confirmation, counter-screen for TRPC6 inhibitor project, cell-based; parental HEK293 membrane potential dye fluorescence; membrane potential signal change, % at 10 µM; AID 2780, 2010; shares compounds with TRPC6 inh; 60% of 920 active;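 active means membrane potential signal shifting up or down by more than 3 SD of buffer-only wells, on both duplicate plates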
HEK293 MPD ctr-2: parental HEK293 membrane potential modulation, confirmation, counter-screen for TRPC6 modulator project, cell-based; shares compounds with TRPC6 inh; membrane potential signal change, % at 10 µM; 51% of 2,400 active; membrane potential dye fluorescence;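 active means membrane potential signal moves up or down beyond 5 SD from buffer-only wells, on both duplicate plates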
HEK293 MPD ctr 2-2: parental HEK293 nonspecific activity of TRPC6 modulators, second screen; shares compounds with TRPC6 inh; membrane potential dye fluorescence; after compound, maximal acetylcholine stimulation; inhibition, % at 10 µM; 14% of 2,400 active; AID 488926;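 active means membrane potential signal drops by more than 5 SD from the mean control signal, in both duplicate plates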;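 further: plate controls were acetylcholine ECmax control wells for no effect and buffer only wells for full effect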
TRPC4 ctr mod: TRPC4 modulation by TRPC6 hit compounds, confirmation, selectivity assay for TRPC6 modulator project, cell-based, HEK293 TRPC4/mu-opioid, membrane potential dye, mouse | shares compounds with TRPC6 inh | membrane potential fluorescence | percent change from control (negative = decrease, positive = increase), % at 10 µM | 69% of 2,400 active | AID 488927, 2010;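 active means membrane potential signal moved up or down beyond 5 SD of buffer control wells, in both duplicate plates, actives on both sides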;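 further: plate controls were assay buffer wells for no effect and DAMGO maximal-effect wells for full effect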
TRPC4 ctr inh 2: mouse TRPC4 off-target activity of TRPC6 modulators, second screen; HEK293 TRPC4/mu-opioid, membrane potential dye fluorescence; stimulated with maximal-effect DAMGO; shares compounds with TRPC6 inh; AID 488928; 55% of 2,400 active; inhibition, % at 10 µM;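 active means drop in membrane potential signal beyond 5 SD of the control wells in both duplicate plates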;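 further: TRPC4 counter screen for TRPC6 hits run under conditions tuned for TRPC6 not TRPC4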
TRPC6 inh conf: mouse TRPC6 channel inhibitors, confirmation, HEK293 cells, membrane potential dye, duplicate; shares compounds with TRPC6 inh; ACh-evoked depolarization; inhibition, % at 10 µM; 43% of 3,300 active; AID 488960, 2010;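 active means fluorescence ratio falls more than 5 SD below the full-stimulation control mean, in both duplicate runs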;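 further: integrated fluorescence ratio of peak minus minimum over baseline after agonist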
TRPC6 act confirm: mouse TRPC6 channel activators, confirmation, HEK293 cells, membrane potential dye, duplicate | HEK293-TRPC6 membrane potential dye fluorescence, FDSS | 11% of 2,800 active | activation, % at 10 µM | shares compounds with TRPC6 inh;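 active means ratio signal rise beyond 5 SD above unstimulated control wells' mean, seen in both duplicate runs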;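 further: plate controls were buffer EC0 wells for no effect and acetylcholine ECmax response for full effect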
* hit, by the source's call; i = inactive; / = no result shown.

SMILES	TRPC6 inh	TRPC4 act	TRPC4 inh	TRPC6 act	TRPC4 potent	HEK293 MPD ctr-2	HEK293 MPD ctr 2-2	TRPC4 ctr mod	TRPC4 ctr inh 2	TRPC6 inh conf	TRPC6 act confirm	others
Cc1ccccc1CC(=O)NC1CCCc2ccccc21 (stereo not given)	i	i	i	i	i	/	/	/	/	/	/
O=C(NC(Nc1nc2ccc([N+](=O)[O-])cc2s1)(C(F)(F)F)C(F)(F)F)c1cccnc1	-8.2*	i	i	15*	i	388%*	93%*	92%*	60%*	77%*	88%*
CN(C)C=NCCn1c(N2CCOCC2)nc2c1c(=O)n(C)c(=O)n2C	-7.1*	i	i	i	i	-274%*	i	-44%*	35%*	i	i
COc1cccc(CN2CCC(n3nccc3NC(=O)CCOc3ccccc3)CC2)c1	i	i	i	i	i	/	/	/	/	/	/
CCNC(=O)c1cc2c(=O)n3cccc(C)c3nc2n(CCc2ccccc2)c1=N	-7.4*	i	i	i	i	-141%*	74%*	-28%*	48%*	63%*	i
C/C(N)=C(/C#N)C(=O)COC(=O)C(NS(=O)(=O)c1ccc(Cl)cc1)C(C)O (stereo not given)	-5.4*	i	i	i	i	i	i	i	i	i	i
Cc1ccc(C(=O)NCCCNCCCNC(=O)c2ccc(C)nc2)cn1	i	i	i	i	i	/	/	/	/	/	/
CCN(CC)C(=O)CSc1nnc(CSc2ncccn2)n1C	i	i	i	i	i	/	/	/	/	/	/
O=C(Nc1ccc(Cl)cc1)C1CCN(C(=O)c2cccs2)CC1	i	i	i	i	i	/	/	/	/	/	/
CCNC(=S)N1CCN(S(=O)(=O)c2ccc(C)c(C)c2)CC1	-5.4*	i	i	i	i	i	i	i	i	i	/
Cc1ccc(NC(=O)NC2CC(=O)N(c3ccc4c(c3)OCCO4)C2)cc1F (stereo not given)	i	i	i	i	i	/	/	/	/	/	/
O=C1CSC(c2ccc(F)c(F)c2)N1c1ccccc1F (stereo not given)	i	i	i	i	i	/	/	/	/	/	/
c1ccc(COc2cccc(CNCc3ccccn3)c2)cc1	i	i	i	i	i	/	/	/	/	/	/
CC1=NN(c2ccccc2)C(=O)/C1=C/c1cn(C)c2ccccc12	-5.4*	i	i	i	i	i	i	-12%*	40%*	i	i
NCCCCCc1nnc(SCc2ccc(Cl)cc2Cl)o1	-6.2*	i	i	i	i	i	i	14%*	53%*	i	/
Cc1c(-c2cccs2)[n+](=O)c2c(n1[O-])CCCCC2	i	i	i	i	i	/	/	/	/	/	/
CCOc1ccc(N2C=Nc3ccc(OCC)cc3C2)cc1	-5.7*	i	i	i	i	-82%*	i	-18%*	34%*	i	i
O=C1Nc2ccccc2C12Nc1ccccc1-c1nc3ccccc3n12 (stereo not given)	i	i	i	i	i	/	/	/	/	/	/
O=C(Nc1nc2ccccc2n1CCOc1ccccc1)c1ccco1	i	i	i	i	i	/	/	/	/	/	/
O=C(N/N=C/C=C/c1ccc(Br)cc1)C(O)c1ccccc1 (stereo not given)	i	i	i	i	i	/	/	/	/	/	/
C[C@]12C=CC(=O)C=C1CC[C@@H]1C2=CC[C@]2(C)[C@@H](C(=O)CN3CCN(c4cc(N5CCCC5)nc(N5CCCC5)n4)CC3)CC[C@@H]12	-6.7*	i	i	i	i	-238%*	i	-54%*	64%*	69%*	i
O=[N+]([O-])c1ccc(N2CCc3ccccc3C2)cc1	-5.3*	i	i	i	i	i	i	i	i	i	i
CCOc1ccccc1N(CC(=O)Nc1ccccc1C(=O)N1CCCC1)S(C)(=O)=O	i	i	i	i	i	/	/	/	/	/	/
O=C(O)c1ccc2c(c1)C(=O)N(c1cc([N+](=O)[O-])ccn1)C2=O	i	i	i	i	i	/	/	/	/	/	/
COc1ccccc1NC(=O)CCCN1C(=O)C2CC=CCC2C1=O (stereo not given)	i	i	i	i	i	/	/	/	/	/	/
